What all share (assay type): cell-based, human
Assay [1] has as its system NTERA-2 ECCs. Briefly: Immunoblotting of total cell extracts. The following applies: NTERA-2, 1 μM Adriamycin, 24 h. In a few lines:
(§1)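 Cells were cultured with 2.5 μM test compound for up to 96 h, and attached plus unattached cells were pooled. Whole-cell RIPA lysates were run on 4–12% Bis-Tris gels, transferred to nitrocellulose and blocked in 5% milk/TBS. Primary antibodies went on overnight at 4°C, followed by infrared secondary antibodies and imager quantitation. Each blot carried untreated U2OS as a shared standard, with Ponceau-S histones for normalization and lighter exposures for quantitation. Adriamycin for 24 h (NTERA-2 1 μM, H108 2 μM) served as a DNA-break control.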
On the technique in general: In western blotting, separated proteins are transferred to a membrane and probed.

Assay [2] has as its system H108 fibroblasts. Briefly: Immunoblotting of total cell extracts. The settings on record: H108 fibroblasts; 2.5 μM WX8 or 2 μM Adriamycin 24 h. The method in brief:
as §1

The subject of assay [3] is HFF-1 normal skin fibroblast. Briefly: Cells with <2N DNA by FACS of permeabilized cells stained with PI. The following applies: Homo sapiens, HFF-1, read-out: IC50 DNA (50% of cells with <2N DNA). In a few lines:
(§2)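 Cells were exposed to a range of test compound concentrations alongside vehicle (DMSO) controls. They were then permeabilized, stained with propidium iodide, and DNA content was read by flow cytometry. IC50 is the concentration at which 50% of cells hold <2N DNA, from 3 independent repetitions with SEM. Line averages and differentiated/pluripotent ratios are derived from these IC50s. NTERA-2 was also run as a time course at 5 μM, normalized to vehicle at each time point.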
(In flow cytometry, cells or beads pass a laser one at a time.)

For assay [4], the system named is NTERA-2 ECC. As to the kind of experiment: Live cells / PCD by FACS of nonpermeabilized cells stained with annexin-V and PI. In a few lines:
(§3)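 Cells were seeded so that vehicle wells stayed subconfluent, then treated with a range of test compound concentrations for 4 days. Without permeabilization, they were stained with annexin-V-FITC and propidium iodide and analysed by flow cytometry. Double-negative cells (Q3) were scored as live and Q1+Q2 as programmed death. Vehicle was set to 100% viable and 0% dead. Results are the mean of three independent assays with SEM; group averages and ratios are derived from the IC50s.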

Assay [5] has as its system NTERA-2 ECC. As to the kind of experiment: Cells with <2N DNA by FACS of permeabilized cells stained with PI. The following applies: Homo sapiens, NTERA2, read-out: IC50 DNA (50% of cells with <2N DNA). In a few lines:
as §2

The test system of assay [6] is HFF-1 normal skin fibroblast. Briefly: Live cells / PCD by FACS of nonpermeabilized cells stained with annexin-V and PI. The settings on record: Homo sapiens, HFF-1, read-out: IC50 Live Cells. The method in brief:
as §3

For orientation: IC50 means the point on the concentration scale where inhibition reaches its midpoint.

Take `COc1cccc2c1C(=O)c1c(O)c3c(c(O)c1C2=O)C[C@@](O)(C(=O)CO)C[C@@H]3O[C@H]1C[C@H](N)[C@H](O)[C@H](C)O1` [Adriamycin, doxorubicin]: in assay [1], the CASP3 cleaved is reported as above 90%. Besides, in assay [2], the CASP3 cleavage result is listed as “Neither WX8 nor Adriamycin induced cleavage” and the PARP cleavage entry is “Neither WX8 nor Adriamycin induced cleavage”.

Regarding `Cc1cccc(/C=N/Nc2cc(N3CCOCC3)nc(OCCc3ccccn3)n2)c1` [Apilimod], the IC50 in assay [3] is above 10000 nM; in assay [4] (Homo sapiens, NTERA2, 96 h, read-out: IC50 Live Cells), 200 nM; in assay [5] it was 400 nM; in assay [6], above 10000 nM. Moreover, the “Effectiveness relative to WX8” value in assay [4] (NTERA-2 cells) was “about 10 times”.
